The list is not random: actives were taken first. Their share in the collection is about 3.1%.
OX1R antag-1 – OX1R (human) antagonism; O43613; OX1R-expressing cells, FRET antagonist read-out; inhibition, % at 6.6 µM; hit rate 1.8% among 330,000; AID 485270; in the data active = inhibition mostly above about 38%, no sharp cut-off; inactive = mostly below about 40%
GalR3 antag – blocks the human galanin receptor 3; HEK293 GalR3-CNG cAMP membrane potential fluorescence; galR3 body fused to GalR1 C-terminus; AID 651719; O60755; hit rate 0.44% among 360,000; inhibition, % at 3 µM;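 active = inhibition above the screen-wide average plus 3 SD, cut at about 13% in these data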;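 note: forskolin and galanin both at EC90 stimulate the cells; cAMP rise reported by CNG channel membrane potential dye signal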
Target sequence (O60755 1-299 limits assumed): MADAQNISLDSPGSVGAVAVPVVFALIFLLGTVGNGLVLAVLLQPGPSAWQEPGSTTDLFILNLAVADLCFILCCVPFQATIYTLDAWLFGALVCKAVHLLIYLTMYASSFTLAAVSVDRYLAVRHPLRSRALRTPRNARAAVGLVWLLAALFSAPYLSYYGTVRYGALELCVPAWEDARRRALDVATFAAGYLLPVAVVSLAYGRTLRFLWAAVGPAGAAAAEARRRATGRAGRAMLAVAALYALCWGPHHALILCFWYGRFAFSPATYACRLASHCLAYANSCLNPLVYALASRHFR
GPR7 antagonist – human neuropeptides B/W receptor 1 antagonism. GPR7-expressing cells, fluorescence antagonist assay. inhibition, % at 4.4 µM. hit rate 1.1% among 290,000. P48145; in the data active = inhibition above about 16%, passing the limit was not always enough;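 note: cells stimulated with the agonist NPW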
Target sequence (P48145 whole entry, looked up): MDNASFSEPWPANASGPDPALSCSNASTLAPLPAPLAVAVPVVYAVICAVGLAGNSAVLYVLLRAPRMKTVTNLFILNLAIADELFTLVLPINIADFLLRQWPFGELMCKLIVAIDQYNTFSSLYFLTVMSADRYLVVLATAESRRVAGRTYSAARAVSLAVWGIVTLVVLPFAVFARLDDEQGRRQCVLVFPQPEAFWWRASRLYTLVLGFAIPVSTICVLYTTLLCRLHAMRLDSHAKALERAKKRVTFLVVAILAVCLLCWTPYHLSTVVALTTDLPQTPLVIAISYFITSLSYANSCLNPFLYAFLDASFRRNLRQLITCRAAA
OX1R antag-2 – human HCRTR1 antagonism; hit rate 0.43% among 330,000; CHO/OX1R cells, Fluo-8 calcium fluorescence, orexin A; O43613; inhibition, % at 5 µM; AID 434989;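 active = inhibition above its plate's threshold, mean inhibition of all tested compounds on the plate plus 3 SD, cut at about 37% in these data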
CHO parental Ca – counter-screen: ATP calcium response change in parental CHO cells. hit rate 0.63% among 330,000. inhibition, % at 5.6 µM. AID 463079. parental CHO-K1, ATP-induced calcium, Fluo-8 fluorescence;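 active = inhibition above that plate's mean sample inhibition plus 3 SD, cut at about 26% in these data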
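Assay system: parental CHO cells; Read-out basis: percent inhibition of ATP-evoked calcium rise, normalized to controls; Benchmarks: ATP and no-ATP DMSO wells; Compound dosing: single nominal dose of 5.6 µM per compound; Signal: Fluo-8 calcium dye fluorescence; Also added: ATP as calcium-mobilizing challenge; Repeats: singlicate.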
OX1R HTRF confirm – confirmation of human orexin 1 receptor antagonists, HTRF format | shares compounds with OX1R antag-1 | OX1R-expressing cells, HTRF antagonist assay | inhibition, % at 6.6 µM | hit rate 49% among 1,800; in the data active = inhibition above about 55%;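 note: CHO cells expressing OX1R stimulated with orexin A at about EC80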
CHO-K1 HTRF cnt – signal in parental CHO-K1 cells, OX1R antagonist counter-screen; shares compounds with OX1R antag-1; HTRF counterscreen; inhibition, % at 6.6 µM; hit rate 48% among 1,800; in the data active = inhibition above about 17%
Each line names hits and unclear results; the compound was inactive in the other large screens (follow-up assays come after a bar, where shown).

CC1=NN(C(N)=S)C(=O)C1N=Nc1ccccc1C (configuration not stated)	OX1R antag-1 96.0 | OX1R HTRF confirm inactive | CHO-K1 HTRF cnt 17.1
C[C@H]1Cn2cnc(C(=O)N3CCN(C(=O)OC(C)(C)C)CC3)c2C(=O)N1	none (no result: OX1R antag-1, GPR7 antagonist, OX1R antag-2, CHO parental Ca)
CCOc1ccc(Nc2ccc([N+](=O)[O-])c3nonc23)cc1	none
CC1Cc2ccccc2N1C(=O)CCS(=O)(=O)c1cccc2nonc12 (configuration not stated)	OX1R antag-1 85 | OX1R HTRF confirm inactive | CHO-K1 HTRF cnt 23
c1ccc(CNc2ccccn2)cc1	none
CC(=O)Oc1cccc2c1C(=O)c1c(OC(C)=O)cc(C(=O)O)cc1C2=O	OX1R antag-1 95 | OX1R HTRF confirm 56 | CHO-K1 HTRF cnt 112
CC(=O)Nc1ccc(/C=C/c2ccc3cccc([N+](=O)[O-])c3n2)cc1	OX1R antag-1 87 | OX1R HTRF confirm 62 | CHO-K1 HTRF cnt inactive
COCCNC(=O)C(c1ccc(F)cc1)N(Cc1ccccc1)C(=O)CCC(=O)Nc1nccs1 (configuration not stated)	OX1R antag-1 77.6 | OX1R HTRF confirm 80.1 | CHO-K1 HTRF cnt inactive
COc1cccc(C(=O)/C(C#N)=N/Nc2cccc(-c3ccnc(C)n3)c2)c1	OX1R antag-1 77 | OX1R HTRF confirm inactive | CHO-K1 HTRF cnt 18
CC1=C(C(N)=O)C(c2ccc(Br)cc2)n2nc(CCCO)nc2N1 (configuration not stated)	none
O=C(C1CCN(S(=O)(=O)c2cccc3cccnc23)CC1)N1CCc2ccccc21	none
O=C1c2ccccc2C(c2nnnn2Cc2ccccc2)N1CCc1ccc(O)cc1 (configuration not stated)	none (no result: OX1R antag-1, GPR7 antagonist, OX1R antag-2, CHO parental Ca)
Cc1cccc(NC(=O)C2CCCN(S(=O)(=O)c3cccc4nsnc34)C2)n1 (configuration not stated)	OX1R antag-1 84.2 | OX1R HTRF confirm inactive | CHO-K1 HTRF cnt 17.8
COC(=O)NNC(=O)c1ccc(Cl)cc1Cl	none
COc1ccc(NC(=O)c2cccnc2)c([N+](=O)[O-])c1	OX1R antag-1 123.4 | OX1R HTRF confirm inactive | CHO-K1 HTRF cnt inactive
CC(=O)c1cccc(CN2CCCC(C(=O)Nc3ccc(-c4ccco4)cc3)C2)c1 (configuration not stated)	none
CCCN1Cc2cccc(C(=O)Nc3ccc(-c4nc5ccccc5[nH]4)cc3)c2C1=O	none
CCN(CC)C1=NS(=O)(=O)c2cc([N+](=O)[O-])ccc21	OX1R antag-1 active | OX1R HTRF confirm inactive | CHO-K1 HTRF cnt 97.3
Cc1cc2oc(C(=O)N(Cc3ccccc3)c3ccccn3)cc(=O)c2cc1Cl	none
O=C(NCc1nc(-c2ccc(Cl)cc2)no1)c1ccc2c(c1)OCO2	none
Cc1cc(=O)n2[nH]c(=O)c(N=Nc3ccccc3)c2[nH]1	OX1R antag-1 126.2 | OX1R HTRF confirm inactive | CHO-K1 HTRF cnt 58.2
NC(=O)CC(NC(=O)Cc1cccc2ccccc12)c1ccc(NCCN2CCCC2)c([N+](=O)[O-])c1 (configuration not stated)	OX1R antag-1 84 | OX1R HTRF confirm inactive | CHO-K1 HTRF cnt inactive
COCCCn1cnc2oc3nc4ccccc4nc3c2c1=O	OX1R antag-1 85 | OX1R HTRF confirm 67 | CHO-K1 HTRF cnt 107
COc1ccc(C/C(N)=N/OC(C)=O)cc1OC	none
O=C(/C=C(\Nc1cccc(Cl)c1)c1ccccc1)c1ccccc1	none (no result: OX1R antag-1, GPR7 antagonist, OX1R antag-2, CHO parental Ca)
CC1CCC/C(=N/Nc2ccc([N+](=O)[O-])cc2[N+](=O)[O-])C1 (configuration not stated)	OX1R antag-1 107.5 | OX1R HTRF confirm inactive | CHO-K1 HTRF cnt 27.1
CCOc1ccc(-n2c(-c3ccccc3)c[n+]3c2CCC3)cc1	none
COc1cc(OC)c(C(=O)OCC(=O)Nc2ccccc2Cl)cc1OC	none
CCN(CC)CCNC(=O)C(=O)NCC1OCCN1S(=O)(=O)c1ccc([N+](=O)[O-])cc1 (configuration not stated)	OX1R antag-1 92.3 | OX1R HTRF confirm inactive | CHO-K1 HTRF cnt 64.2
S=C(NCCN1CCCCC1)Nc1ccccc1	none
CCN(CC)c1ccc2cc(C(N)=O)c(=O)oc2c1	none
COc1ccc(CCN(Cc2cccs2)S(=O)(=O)c2ccc(-n3cnnn3)cc2)cc1OC	none
CN(CCO)c1cc(N2CCC3(CC2)OCCO3)c2nonc2c1[N+](=O)[O-]	OX1R antag-1 129 | OX1R HTRF confirm 60 | CHO-K1 HTRF cnt 56
Cn1cnnc1Sc1ccc(C(=O)OCC(=O)NC2CC2)cc1[N+](=O)[O-]	none (no result: OX1R antag-1, OX1R antag-2, CHO parental Ca)
Cc1ccc2nc3c(cc(C(=O)NCCc4ccccc4)c(=N)n3CCN3CCOCC3)c(=O)n2c1	OX1R antag-1 97 (no result: GalR3 antag) | OX1R HTRF confirm 64 | CHO-K1 HTRF cnt 69
CCN1C(=O)c2cccc3c(S(=O)(=O)NCc4cccnc4)ccc1c23	OX1R antag-1 77 | OX1R HTRF confirm inactive | CHO-K1 HTRF cnt inactive
O=c1[nH]c(=O)c2nc(-c3ccc(Cl)cc3)cnc2[nH]1	OX1R antag-1 77 | OX1R HTRF confirm inactive | CHO-K1 HTRF cnt 68
Cc1cccn2c(=O)c3cc(C#N)c(=N)n(CCCN4CCOCC4)c3nc12	OX1R antag-1 144 | OX1R HTRF confirm inactive | CHO-K1 HTRF cnt 64
COCCNC(=O)c1cnn2c(C(F)F)cc(-c3ccc(C)cc3)nc12	none
COC(=O)CCCNc1ncccc1[N+](=O)[O-]	OX1R antag-1 97 | OX1R HTRF confirm inactive | CHO-K1 HTRF cnt 39
COc1ccc(C2CCc3cc(OC)c(OC)cc3C2NC=O)cc1OC (configuration not stated)	none (no result: OX1R antag-1, GPR7 antagonist, OX1R antag-2, CHO parental Ca)
COc1ccc(NC(=O)CCC(=O)N/N=C/c2ccc([N+](=O)[O-])s2)cc1	OX1R antag-1 81 | OX1R HTRF confirm inactive | CHO-K1 HTRF cnt 45
O=C(COC(=O)c1ccc2c(c1Cl)C(=O)c1ccccc1C2=O)NC1CCCCC1	none
COCCN1Cc2cccc(C(=O)Nc3cccc(-c4nc5ccccc5[nH]4)c3)c2C1=O	OX1R antag-1 86.1 | OX1R HTRF confirm 59.6 | CHO-K1 HTRF cnt inactive
CSc1nc2c(c(=O)n1C)SC(C)C2 (configuration not stated)	none (no result: GalR3 antag)
Cc1ccc(NC(=O)c2oc3ccccc3c2C)nc1	OX1R antag-1 84 | OX1R HTRF confirm 79 | CHO-K1 HTRF cnt inactive
Cc1ccccc1C(=O)N1CCC[C@H]1C(=O)N1CCC[C@H]1C(=O)NCc1ccccn1	none (no result: OX1R antag-1, GPR7 antagonist, OX1R antag-2, CHO parental Ca)
O=C(C1CCC1)N1CCN(Cc2ccccc2)CC1	none
O=[N+]([O-])c1ccc(N/N=C2\CC3CC=CC23)c([N+](=O)[O-])c1 (configuration not stated)	OX1R antag-1 82.2 | OX1R HTRF confirm inactive | CHO-K1 HTRF cnt 19.4
CCN(CC)c1ccc2cc(C(C)=O)c(=O)oc2c1	OX1R antag-1 95.7 | OX1R HTRF confirm inactive | CHO-K1 HTRF cnt inactive
CCOCCCn1c(=NC(=O)c2cccnc2)c(C(=O)OCC)cc2c(=O)n3ccccc3nc21	OX1R antag-1 111 | OX1R HTRF confirm 57 | CHO-K1 HTRF cnt 59

Screens deposited in PubChem by The Scripps Research Institute Molecular Screening Center.
